Source: ChEMBL document CHEMBL3286116, “Synthesis, biological evaluation and structure-activity correlation study of a series of imidazol-based compounds as Candida albicans inhibitors” (Eur J Med Chem, 2014)
≈ marks a conversion by molar mass, not a printed value.

Columns and labels:
Type in all cases: functional
Candida albicans [1] = assay: Antifungal activity against Candida albicans PMC 1011 after 48 hrs by CLSI broth microdilution method; settings: PMC 1011, 48 h
Summary of the method: (§1)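 Yeast CLSI broth microdilution (M27-A3). Compounds dissolved in DMSO at 100× the top test concentration, then diluted as serial two-fold dilutions in RPMI 1640 to final 0.125–64. Inoculum was 1.0–1.5 × 10^3 cells mL−1, incubated at 35 °C and read for growth at 48 h. MIC is the lowest concentration giving ≥50% growth inhibition versus growth control. Reported as the median of five replicates and as the geometric mean.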

Nannizzia gypsea [2] = assay: Antifungal activity against Microsporum gypseum DSM 3824 after 72 hrs by CLSI broth microdilution method; settings: DSM 3824, 72 h
Summary of the method: (§2)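 Dermatophytes tested by CLSI broth microdilution for filamentous fungi (M38-A2). Serial two-fold dilutions of DMSO-dissolved compound in RPMI 1640, final 0.125–64. Inoculum was 0.4–5 × 10^4 CFU mL−1, incubated at 35 °C and read at 72 h. MIC80 is the lowest concentration giving ≥80% growth inhibition versus growth control. Median of five replicates, plus geometric mean.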

Cryptococcus neoformans [3] = assay: Antifungal activity against Cryptococcus neoformans PMC 2103 after 72 hrs by CLSI broth microdilution method; settings: PMC 2103, 72 h
Summary of the method: (§3)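 Cryptococcus neoformans tested by CLSI broth microdilution in RPMI 1640, with serial two-fold dilutions from DMSO stocks at 100× the top concentration, final 0.125–64. Inoculum was 1.0–1.5 × 10^3 cells mL−1 at 35 °C, with growth read at 72 h. MIC is the lowest concentration with ≥50% growth inhibition versus control. Median of five replicates, plus geometric mean.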

Nannizzia gypsea [4] = assay: Antifungal activity against Microsporum gypseum PMC 7303 after 72 hrs by CLSI broth microdilution method; settings: PMC 7303, 72 h; summary of the method: as §2
Pichia kudriavzevii [5] = assay: Antifungal activity against Candida krusei DSM 6128 after 48 hrs by CLSI broth microdilution method; settings: DSM 6128, 48 h; summary of the method: as §1
Candida tropicalis [6] = assay: Antifungal activity against Candida tropicalis DSM 11953 after 48 hrs by CLSI broth microdilution method; settings: DSM 11953, 48 h; summary of the method: as §1
[7] = system: Trichophyton mentagrophytes; assay: Antifungal activity against Trichophyton mentagrophytes PMC 6552 after 72 hrs by CLSI broth microdilution method; settings: PMC 6552, 72 h; summary of the method: as §2
Cryptococcus neoformans [8] = assay: Antifungal activity against Cryptococcus neoformans PMC 2123 after 72 hrs by CLSI broth microdilution method; settings: PMC 2123, 72 h; summary of the method: as §3
Nakaseomyces glabratus [9] = assay: Antifungal activity against Candida glabrata PMC 0805 after 48 hrs by CLSI broth microdilution method; settings: PMC 0805, 48 h; summary of the method: as §1
Candida parapsilosis [10] = assay: Antifungal activity against Candida parapsilosis ATCC 22019 after 48 hrs by CLSI broth microdilution method; settings: Lodderomyces parapsilosis, ATCC 22019, 48 h; summary of the method: as §1
Candida albicans [11] = assay: Antifungal activity against Candida albicans ATCC 20891 after 48 hrs by CLSI broth microdilution method; settings: ATCC 20891, 48 h; summary of the method: as §1
[12] = system: Trichophyton mentagrophytes; assay: Antifungal activity against Trichophyton mentagrophytes PMC 6503 after 72 hrs by CLSI broth microdilution method; settings: PMC 6503, 72 h; summary of the method: as §2
Candida albicans [13] = assay: Antifungal activity against Candida albicans ATCC 90028 after 48 hrs by CLSI broth microdilution method; settings: ATCC 90028, 48 h; summary of the method: as §1
Candida albicans [14] = assay: Antifungal activity against Candida albicans ATCC 10231 after 48 hrs by CLSI broth microdilution method; settings: ATCC 10231, 48 h; summary of the method: as §1
Candida albicans [15] = assay: Antifungal activity against Candida albicans ATCC 10261 after 48 hrs by CLSI broth microdilution method; settings: ATCC 10261, 48 h; summary of the method: as §1
Pichia kudriavzevii [16] = assay: Antifungal activity against Candida krusei PMC 0613 after 48 hrs by CLSI broth microdilution method; settings: PMC 0613, 48 h; summary of the method: as §1
[17] = system: Trichophyton mentagrophytes; assay: Antifungal activity against Trichophyton mentagrophytes PMC 6509 after 72 hrs by CLSI broth microdilution method; settings: PMC 6509, 72 h; summary of the method: as §2
Cryptococcus neoformans [18] = assay: Antifungal activity against Cryptococcus neoformans DSM 11959 after 72 hrs by CLSI broth microdilution method; settings: DSM 11959, 72 h; summary of the method: as §3
Cryptococcus neoformans [19] = assay: Antifungal activity against Cryptococcus neoformans PMC 2136 after 72 hrs by CLSI broth microdilution method; settings: PMC 2136, 72 h; summary of the method: as §3
Candida albicans [20] = assay: Antifungal activity against Candida albicans ATCC 24433 after 48 hrs by CLSI broth microdilution method; settings: ATCC 24433, 48 h; summary of the method: as §1
Nakaseomyces glabratus [21] = assay: Antifungal activity against Candida glabrata PMC 0807 after 48 hrs by CLSI broth microdilution method; settings: PMC 0807, 48 h; summary of the method: as §1
[22] = system: Trichophyton mentagrophytes; assay: Antifungal activity against Trichophyton mentagrophytes PMC 6531 after 72 hrs by CLSI broth microdilution method; settings: PMC 6531, 72 h; summary of the method: as §2
[23] = system: Trichophyton mentagrophytes; assay: Antifungal activity against Trichophyton mentagrophytes PMC 6515 after 72 hrs by CLSI broth microdilution method; settings: PMC 6515, 72 h; summary of the method: as §2
Candida parapsilosis [24] = assay: Antifungal activity against Candida parapsilosis DSM 11224 after 48 hrs by CLSI broth microdilution method; settings: Lodderomyces parapsilosis, DSM 11224, 48 h; summary of the method: as §1
Cryptococcus neoformans [25] = assay: Antifungal activity against Cryptococcus neoformans PMC 2115 after 72 hrs by CLSI broth microdilution method; settings: PMC 2115, 72 h; summary of the method: as §3
Candida tropicalis [26] = assay: Antifungal activity against Candida tropicalis PMC 0910 after 48 hrs by CLSI broth microdilution method; settings: PMC 0910, 48 h; summary of the method: as §1
[27] = system: Trichophyton mentagrophytes; assay: Antifungal activity against Trichophyton mentagrophytes DSM 4870 after 72 hrs by CLSI broth microdilution method; settings: DSM 4870, 72 h; summary of the method: as §2
Candida albicans [28] = assay: Antifungal activity against Candida albicans ATCC 76615 after 48 hrs by CLSI broth microdilution method; settings: ATCC 76615, 48 h; summary of the method: as §1
Cryptococcus neoformans [29] = assay: Antifungal activity against Cryptococcus neoformans PMC 2102 after 72 hrs by CLSI broth microdilution method; settings: PMC 2102, 72 h; summary of the method: as §3
Cryptococcus neoformans [30] = assay: Antifungal activity against Cryptococcus neoformans PMC 2111 after 72 hrs by CLSI broth microdilution method; settings: PMC 2111, 72 h; summary of the method: as §3
Candida albicans [31] = assay: Antifungal activity against Candida albicans ATCC 3153 after 48 hrs by CLSI broth microdilution method; settings: ATCC 3153, 48 h; summary of the method: as §1
Nannizzia gypsea [32] = assay: Antifungal activity against Microsporum gypseum PMC 7331 after 72 hrs by CLSI broth microdilution method; settings: PMC 7331, 72 h; summary of the method: as §2
Cryptococcus neoformans [33] = assay: Antifungal activity against Cryptococcus neoformans PMC 2107 after 72 hrs by CLSI broth microdilution method; settings: PMC 2107, 72 h; summary of the method: as §3

| Compound | MIC50 (Candida albicans [1]) [µg/mL] | MIC80 (Nannizzia gypsea [2]) [µg/mL] | MIC50 (Cryptococcus neoformans [3]) [µg/mL] | MIC80 (Nannizzia gypsea [4]) [µg/mL] | MIC50 (Pichia kudriavzevii [5]) [µg/mL] | MIC50 (Candida tropicalis [6]) [µg/mL] | MIC80 [7] [µg/mL] | MIC50 (Cryptococcus neoformans [8]) [µg/mL] | MIC50 (Nakaseomyces glabratus [9]) [µg/mL] | MIC50 (Candida parapsilosis [10]) [µg/mL] | MIC50 (Candida albicans [11]) [µg/mL] | MIC80 [12] [µg/mL] | MIC50 (Candida albicans [13]) [µg/mL] | MIC50 (Candida albicans [14]) [µg/mL] | MIC50 (Candida albicans [15]) [µg/mL] | MIC50 (Pichia kudriavzevii [16]) [µg/mL] | MIC80 [17] [µg/mL] | MIC50 (Cryptococcus neoformans [18]) [µg/mL] | MIC50 (Cryptococcus neoformans [19]) [µg/mL] | MIC50 (Candida albicans [20]) [µg/mL] | other results |
| --- | --- | --- | --- | --- | --- | --- | --- | --- | --- | --- | --- | --- | --- | --- | --- | --- | --- | --- | --- | --- | --- |
| O=C(O[C@@H](Cn1ccnc1)c1ccc(Cl)cc1)N1CCN(c2ccc(Cl)cc2)CC1 | 4 (≈ 8.98 µM) | 8 (≈ 18 µM) | 2 (≈ 4.49 µM) | 8 (≈ 18 µM) | 128 (≈ 287 µM) | 64 (≈ 144 µM) | 8 (≈ 18 µM) | 2 (≈ 4.49 µM) | 8 (≈ 18 µM) | 1 (≈ 2.25 µM) | 8 (≈ 18 µM) | 4 (≈ 8.98 µM) | 4 (≈ 8.98 µM) | 8 (≈ 18 µM) | 4 (≈ 8.98 µM) | 8 (≈ 18 µM) | 8 (≈ 18 µM) | 2 (≈ 4.49 µM) | 2 (≈ 4.49 µM) | 8 (≈ 18 µM) | MIC50 (Nakaseomyces glabratus [21]): 32 µg/mL (≈ 71.9 µM); MIC80 [22]: 8 µg/mL (≈ 18 µM); MIC80 [23]: 4 µg/mL (≈ 8.98 µM); MIC50 (Candida parapsilosis [24]): 8 µg/mL (≈ 18 µM); MIC50 (Cryptococcus neoformans [25]): 4 µg/mL (≈ 8.98 µM); MIC50 (Candida tropicalis [26]): 16 µg/mL (≈ 35.9 µM); MIC80 [27]: 8 µg/mL (≈ 18 µM); MIC50 (Candida albicans [28]): 8 µg/mL (≈ 18 µM); MIC50 (Cryptococcus neoformans [29]): 4 µg/mL (≈ 8.98 µM); MIC50 (Cryptococcus neoformans [30]): 2 µg/mL (≈ 4.49 µM); MIC50 (Candida albicans [31]): 4 µg/mL (≈ 8.98 µM); MIC80 (Nannizzia gypsea [32]): 16 µg/mL (≈ 35.9 µM); MIC50 (Cryptococcus neoformans [33]): 2 µg/mL (≈ 4.49 µM) |
| O=C(OC(Cn1ccnc1)c1ccc(F)cc1)N1CCN(C(=O)c2ccco2)CC1 (stereo unspecified) | 32 (≈ 77.6 µM) | 128 (≈ 310 µM) | 64 (≈ 155 µM) | 128 (≈ 310 µM) | 128 (≈ 310 µM) | 64 (≈ 155 µM) | 128 (≈ 310 µM) | 128 (≈ 310 µM) | 32 (≈ 77.6 µM) | 16 (≈ 38.8 µM) | 128 (≈ 310 µM) | 128 (≈ 310 µM) | 32 (≈ 77.6 µM) | 64 (≈ 155 µM) | 128 (≈ 310 µM) | 32 (≈ 77.6 µM) | 64 (≈ 155 µM) | 64 (≈ 155 µM) | 64 (≈ 155 µM) | 128 (≈ 310 µM) | MIC50 (Nakaseomyces glabratus [21]): 128 µg/mL (≈ 310 µM); MIC80 [22]: 64 µg/mL (≈ 155 µM); MIC80 [23]: 128 µg/mL (≈ 310 µM); MIC50 (Candida parapsilosis [24]): 32 µg/mL (≈ 77.6 µM); MIC50 (Cryptococcus neoformans [25]): 128 µg/mL (≈ 310 µM); MIC50 (Candida tropicalis [26]): 128 µg/mL (≈ 310 µM); MIC80 [27]: 128 µg/mL (≈ 310 µM); MIC50 (Candida albicans [28]): 128 µg/mL (≈ 310 µM); MIC50 (Cryptococcus neoformans [29]): 128 µg/mL (≈ 310 µM); MIC50 (Cryptococcus neoformans [30]): 128 µg/mL (≈ 310 µM); MIC50 (Candida albicans [31]): 128 µg/mL (≈ 310 µM); MIC80 (Nannizzia gypsea [32]): 128 µg/mL (≈ 310 µM); MIC50 (Cryptococcus neoformans [33]): 128 µg/mL (≈ 310 µM) |
